Assay results: ChEMBL document CHEMBL1221337, “The unsaturated acyclic nucleoside analogues bearing a sterically constrained (Z)-4'-benzamido-2'-butenyl moiety: Synthesis, X-ray crystal structure study, cytostatic and antiviral activity evaluations” (Bioorg Med Chem, 2010)
Active and inactive are the calls of the source. No cut-off for these calls is given here.

Legend:
[1] = test system: Mammalian orthoreovirus 1; test: Antiviral activity against Reovirus 1 infected in Vero cells assessed as inhibition of virus-induced cytopathicity; type: functional, organism-based
Summary of the method: (§1)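 Confluent cell monolayers in 96-well plates were inoculated with 100 CCID50 of virus. After 1 h adsorption, residual virus was removed. Cultures were then incubated with test compound at varying concentrations (200, 40, 8... µM). Viral cytopathicity was scored once it reached completion in untreated infected controls. Host cells: HEL for HSV-1 KOS and HSV-2 G; Vero for the Vero lines; HeLa for the HeLa lines.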

[2] = test system: Coxsackievirus B4; test: Antiviral activity against Coxsackievirus B4 infected in human HeLa cells assessed as inhibition of virus-induced cytopathicity; type: functional, organism-based; summary of the method: as §1
[3] = test system: MDCK; test: Cytotoxicity against MDCK cells assessed as cell viability after 3 days by coulter counting; type: cell-based, Canis lupus familiaris; conditions: dog, 72 h
[4] = test system: Respiratory syncytial virus; test: Antiviral activity against Respiratory syncytial virus infected in human HeLa cells assessed as inhibition of virus-induced cytopathicity; type: functional, organism-based; summary of the method: as §1
[5] = test system: HeLa; test: Cytotoxicity against human HeLa cells after 72 hrs by MTT assay; type: functional, cell-based
Summary of the method: (§2)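 Adherent cells were plated at 3000–6000 cells/well on day 0, according to doubling time. Compound was added as five 10-fold dilutions (1 × 10⁻⁸–1 × 10⁻⁴ M), with DMSO ≤0.1%, and incubated 72 h. Read-out was MTT absorbance converted to percentage growth versus untreated wells on the same plate. IC50 was obtained by linear regression between bracketing concentrations; the highest concentration was reported as ">" if not reached. Quadruplicates, three experiments.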

[6] = test system: Punta Toro virus; test: Antiviral activity against Punta Toro virus infected in Vero cells assessed as inhibition of virus-induced cytopathicity; type: functional, organism-based; summary of the method: as §1
[7] = test system: Human alphaherpesvirus 1; test: Antiviral activity against HSV1 KOS infected in HEL cells assessed as inhibition of virus-induced cytopathicity; type: functional, organism-based; summary of the method: as §1
[8] = test system: Vero; test: Cytotoxicity against african green monkey Vero cells assessed as cell viability after 3 days by coulter counting; type: cell-based; conditions: chlorocebus sabaeus, 72 h
[9] = test system: HEp-2; test: Cytotoxicity against human Hep2 cells after 72 hrs by MTT assay; type: functional, cell-based; conditions: HEp-2, 72 h; summary of the method: as §2
[10] = test system: Vaccinia virus; test: Antiviral activity against Vaccinia virus infected in HEL cells assessed as inhibition of virus-induced cytopathicity; type: functional, organism-based; conditions: Orthopoxvirus vaccinia
[11] = test system: Human alphaherpesvirus 2; test: Antiviral activity against HSV2 G infected in HEL cells assessed as inhibition of virus-induced cytopathicity; type: functional, organism-based; conditions: strain G; summary of the method: as §1
[12] = test system: Influenza B virus; test: Antiviral activity against influenza B virus infected in MDCK cells assessed as inhibition of virus-induced cytopathicity; type: functional, organism-based
Summary of the method: (§3)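 MDCK cells, nearly confluent in microtiter plates, were infected with 100 CCID50 per well. After 1 h adsorption, the inoculum was washed off. Cells were incubated with graded compound concentrations (200, 40, 8…). Cytopathicity was recorded at completion in untreated infected controls.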

[13] = test system: MCF7; test: Cytotoxicity against human MCF7 cells after 72 hrs by MTT assay; type: functional, cell-based; conditions: MCF7, 72 h; summary of the method: as §2
[14] = test system: Vesicular stomatitis virus; test: Antiviral activity against Vesicular stomatitis virus infected in HEL cells assessed as inhibition of virus-induced cytopathicity; type: functional, organism-based
[15] = test system: Vesicular stomatitis virus; test: Antiviral activity against Vesicular stomatitis virus infected in human HeLa cells assessed as inhibition of virus-induced cytopathicity; type: functional, organism-based
Summary of the method: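 Confluent HeLa cultures were infected with 100 CCID50 of virus. Unadsorbed virus was removed after 1 h, and compound was added at serial concentrations (200, 40, 8…). Viral cytopathic effect was read when untreated virus-infected control wells reached full cytopathicity.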

[16] = test system: MIA PaCa-2; test: Cytotoxicity against human MIAPaCa2 cells after 72 hrs by MTT assay; type: functional, cell-based; conditions: MIA PaCa-2, 72 h; summary of the method: as §2
[17] = test system: Influenza A virus; test: Antiviral activity against influenza A virus H1N1; H3N2 infected in MDCK cells assessed as inhibition of virus-induced cytopathicity; type: functional, organism-based; summary of the method: as §3
[18] = test system: Human respirovirus 3; test: Antiviral activity against Parainfluenza 3 infected in Vero cells assessed as inhibition of virus-induced cytopathicity; type: functional, organism-based; summary of the method: as §1
[19] = test system: SK-BR-3; test: Cytotoxicity against human SK-BR-3 cells after 72 hrs by MTT assay; type: functional, cell-based; conditions: SK-BR-3, 72 h; summary of the method: as §2
[20] = test system: SW-620; test: Cytotoxicity against human SW620 cells after 72 hrs by MTT assay; type: functional, cell-based; conditions: SW-620, 72 h; summary of the method: as §2
[21] = test system: HEL; test: Cytotoxicity against HEL cells assessed as cell viability after 3 days by coulter counting; type: cell-based; conditions: human, 72 h
Summary of the method: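 HEL cells were seeded at 5 × 10³ cells/well and allowed to proliferate 24 h. Medium with test compound at different concentrations was then added, and cells were incubated 3 days at 37 °C. Cell number was counted by Coulter counter. CC50 (50% reduction in cell number versus untreated controls) was read from plots of cell number (% of control) against concentration.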

[22] = Cytotoxicity against human WI38 cells after 72 hrs by MTT assay; type: cell-based; conditions: WI-38, 72 h; summary of the method: as §2
[23] = test system: HeLa; test: Cytotoxicity against human HeLa cells assessed as cell viability after 3 days by coulter counting; type: cell-based; conditions: 72 h
[24] = test system: Coxsackievirus B4; test: Antiviral activity against Coxsackievirus B4 infected in Vero cells assessed as inhibition of virus-induced cytopathicity; type: functional, organism-based; summary of the method: as §1
[25] = test system: Sindbis virus; test: Antiviral activity against Sindbis virus infected in Vero cells assessed as inhibition of virus-induced cytopathicity; type: functional, organism-based; summary of the method: as §1

Compound	inhibition [1]	inhibition [2]	Activity [3]	inhibition [4]	IC50 [5] [µM]	inhibition [6]	inhibition [7]	Activity [8]	IC50 [9] [µM]	inhibition [10]	inhibition [11]	inhibition [12]	IC50 [13] [µM]	inhibition [14]	inhibition [15]	IC50 [16] [µM]	inhibition [17]	inhibition [18]	IC50 [19] [µM]	IC50 [20] [µM]	further results
Nc1nc(=O)n(C/C=C\CNC(=O)c2ccc(F)cc2)cc1F	inactive	inactive	Non-toxic	inactive	> 100	inactive	inactive	Non-toxic	32.1	inactive	inactive	inactive	> 100	inactive	inactive	> 100	inactive	inactive	> 100	> 100	Activity [21]: Non-toxic; IC50 [22]: > 100 µM; Activity [23]: Non-toxic; inhibition [24]: inactive; inhibition [25]: inactive
Nc1ccn(C/C=C\CNC(=O)c2ccc(F)cc2)c(=O)n1	inactive	inactive	Non-toxic	inactive	> 100	inactive	inactive	Non-toxic	> 100	inactive	inactive	inactive	> 100	inactive	inactive	> 100	inactive	inactive	> 100	> 100	Activity [21]: Non-toxic; IC50 [22]: 4 µM; Activity [23]: Non-toxic; inhibition [24]: inactive; inhibition [25]: inactive
Cc1cn(C/C=C\CNC(=O)c2ccc(F)cc2)c(=O)[nH]c1=O	inactive	inactive	Non-toxic	inactive	> 100	inactive	inactive	Non-toxic	> 100	inactive	inactive	inactive	24.1	inactive	inactive	> 100	inactive	inactive	> 100	> 100	Activity [21]: Non-toxic; IC50 [22]: 0.1 µM; Activity [23]: Non-toxic; inhibition [24]: inactive; inhibition [25]: inactive
